TAG inh – triacylglycerol accumulation inhibition; H9c2 cells, Nile Red lipid (TAG) fluorescence; cells loaded with 200 µM oleic acid; inhibition, % at 12.5 µM; actives 0.66% (n = 230,000);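 active means pattern-corrected inhibition of lipid staining of at least 50% with the nuclear-stain viability signal not falling by more than 50%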;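 further: 0% = DMSO wells and 100% = triacsin C control wells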
MC4R ag barr – activates human MC4R beta-arrestin recruitment; P32245; U2OS MC4R beta-arrestin complementation, luminescence; percent of melanotan II response, DMSO zero; activation, % at 8.9 µM; actives 0.98% (n = 360,000); AID 540308;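 active means activation above a per-plate cutoff, the mean activation of sample wells on that plate plus 3 SD, cut at about 8% in these data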
MC4R antagonist – human MC4R antagonism in cAMP assay | inhibition, % at 6.5 µM | actives 0.48% (n = 360,000) | MC4R-expressing cells, MTII-stimulated cAMP, LANCE TR-FRET | AID 540295 | P32245;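 active means inhibition above its plate's cutoff, the mean of tested wells on that plate plus 3 SD, cut at about 29% in these data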;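 further: 0% = Melanotan II alone and 100% = Melanotan II plus saturating MCL0020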
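Material: human MC4R-expressing U2OS cells. Probe or stimulus: Melanotan II challenge. Dosing: 6.5 µM single dose. Times: 30-min compound, 1-h challenge, 1-h detection, room temperature. Technique: TR-FRET with Eu-cAMP and labeled anti-cAMP, 671 nm. Replication: singlicate.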
Calb FLC – affects C. albicans growth with fluconazole. C. albicans CaCi-2 + fluconazole, Alamar Blue growth, 48 h. actives 0.57% (n = 300,000). growth inhibition, % (no concentration beside the values);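 active means growth inhibition above about 58% in most replicates, limit read from the data, passing the limit was not always enough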;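 further: all wells also contain fluconazole at 8 µg/ml as a sub-toxic cotreatment; 0% = median of DMSO wells and 100% = median of geldanamycin control wells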
GalR3 antagonist – human GalR3 antagonism; O60755; HEK293 GalR3-CNG cAMP membrane potential fluorescence; galR3 body fused to GalR1 C-terminus; inhibition, % at 3 µM; actives 0.44% (n = 360,000); AID 651719;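 active means inhibition above the screen-wide average plus 3 SD, cut at about 13% in these data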;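 further: forskolin and galanin both at EC90 stimulate the cells; cAMP rise reported by CNG channel membrane potential dye signal; 0% = forskolin plus galanin with DMSO and 100% = forskolin alone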
Target sequence (O60755 1-299 limits assumed): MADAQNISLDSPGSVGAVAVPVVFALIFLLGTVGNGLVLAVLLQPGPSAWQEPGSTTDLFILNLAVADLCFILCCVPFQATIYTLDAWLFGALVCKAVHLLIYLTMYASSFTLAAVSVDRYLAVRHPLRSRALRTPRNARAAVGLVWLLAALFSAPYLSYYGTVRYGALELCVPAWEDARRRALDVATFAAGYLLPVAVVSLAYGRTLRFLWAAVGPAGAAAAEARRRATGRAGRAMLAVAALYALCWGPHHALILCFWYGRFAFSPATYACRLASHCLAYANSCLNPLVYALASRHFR
Efflux pump mplx – antifungal efflux pump inhibition, Nile Red retention. S. cerevisiae Candida pump triplex. inhibition, % at 10 µM. actives 0.44% (n = 330,000);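 active means plate passing quality check with inhibition over a set limit, or well fluorescence over plate mean plus 4 SD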;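 further: Nile Red retained in pooled yeast measured as flow cytometry median fluorescence; 0% = buffer negative control and 100% = Enniatin B positive control; higher means more Nile Red kept so more efflux inhibition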
U2OS cAMP counter – counter-screen for MC4R antagonists: nonselective cAMP signaling inhibitors; shares compounds with MC4R antagonist; parental U2OS, forskolin cAMP, LANCE TR-FRET; inhibition, % at 6.5 µM; actives 26% (n = 1,600);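 active means mean inhibition over triplicates above the low-control well mean plus 3 SD, set per campaign, cut at about 13% in these data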;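 further: signal is single emission at 671 nm which falls as cellular cAMP rises; 0% = forskolin-stimulated wells and 100% = buffer without forskolin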
MC4R cAMP antag – human MC4R cAMP antagonism confirmation; AID 602195; MC4R-expressing cells, MTII-stimulated cAMP, TR-FRET; shares compounds with MC4R antagonist; inhibition, % at 6.5 µM; actives 27% (n = 1,600); in the data active means inhibition above about 29%;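 further: 0% = agonist stimulated wells alone and 100% = agonist stimulated wells plus saturating reference antagonist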
* hit, by the source's call; x = no result shown. Hits are enriched below; roughly 2.9% of the tested compounds scored in any of these assays.

SMILES	TAG inh	MC4R ag barr	MC4R antagonist	Calb FLC	GalR3 antagonist	Efflux pump mplx	U2OS cAMP counter	MC4R cAMP antag
C[C@H]1CN([C@@H](C)CO)C(=O)CCCn2nncc2CO[C@H]1CN(C)C(=O)c1ccc2ccn(C)c2c1	-7.4	-0.8	3.2	x	2.7	x	x	x
O=c1c2c(n3cnnc3n1-c1ccccc1)-c1ccccc1CC21CCCC1	x	-0.3	-0.8	-1.9	0.0	-0.2	x	x
CSc1nnc(NC(=O)c2nc(S(=O)(=O)Cc3cccc(C)c3)ncc2Cl)s1	x	-2.6	59.1*	5.6	-8.1	-0.1	28.6*	48.0*
CC(C)C[C@H]1COc2c(Cl)cccc2S(=O)(=O)N1	x	x	x	x	-4.2	x	x	x
O=C(COc1ccc2ccccc2c1)N1CCN(C(=O)c2ccc([N+](=O)[O-])cc2)CC1	x	0.3	31.8*	2.3	-4.8	-0.1	2.3	6.9
Cc1ccc(N=C(NO)c2cnccc2C(F)(F)F)c(C)c1	x	0.8	30.5*	10.8	-7.7	0.0	-0.8	-10.2
Cc1[nH]c2ccccc2c1CC(=O)Nc1ccc(Nc2cccnc2)c(-c2cc(F)cc(F)c2)c1	x	x	x	x	-2.9	x	x	x
Cc1ccsc1CN(C)CC(=O)N(C)CC(=O)Nc1c(Cl)cccc1Cl	5.2	1.8	9.3	x	-6.7	x	x	x
O=C(c1ccc(-n2cccn2)cc1)N1CCc2c([nH]c3ccccc23)C1c1ccccn1 (stereo not given)	6.0	0.2	-4.1	-2.1	-3.6	0.3	x	x
Nc1nc(Sc2ccc(C(F)(F)F)cn2)n[nH]1	x	-1.9	30.2*	-7.5	-3.9	-0.1	-5.8	-19.6
CCC(C)Nc1nc(-c2ccccn2)nc2ccccc12 (stereo not given)	x	1.4	-3.6	-5.3	-2.2	0.9	x	x
NC(=O)c1ccc(SCC(=O)OCC(=O)NCC2CCCCC2)c([N+](=O)[O-])c1	18.1	-3.5	31.3*	-0.7	-1.7	0.0	10.2	36.1*
C=CCSc1nc2c(N)ncnc2n1C1OC(CO)C(O)C1O (stereo not given)	11.5	-1.2	31.2*	x	-4.2	x	-2.7	-9.2
COc1ccccc1OCC(O)Cn1c(=N)n(Cc2ccccc2)c2ccccc21 (stereo not given)	x	-1.6	-0.8	5.2	-9.6	0.1	x	x
Cn1c(Nc2ccc(Cl)cc2F)nc2cc(-c3ccccc3)sc2c1=O	7.2	2.6	3.3	x	-2.6	x	x	x
Cc1ccc(C(=O)O)cc1NC(=O)Nc1ccc2c(c1)OCO2	14.9	2.1	30.4*	-15.9	-3.3	0.0	1.9	-0.5
COC(=O)COc1ccc(NS(=O)(=O)c2cccc([N+](=O)[O-])c2)cc1	-5.5	-2.3	30.8*	0.0	-8.2	0.2	22.3*	43.2*
CCn1nc(C)cc1-c1nnc(Sc2ncc([N+](=O)[O-])s2)n1C	x	-3.0	45.7*	0.5	-6.0	0.1	28.0*	57.5*
Cc1ccc(NC(=O)c2sc(Cl)nc2-c2ccccc2)cc1C	1.9	4.9	43.5*	12.7	-4.0	0.0	15.7*	45.9*
O=C(Cc1c[nH]c2ccccc12)N/N=C/c1ccccc1O	18.7	0.9	3.1	2.5	-4.7	0.4	x	x
CCOc1ccc2nc(NC(=O)C3CCCN(S(=O)(=O)c4cccc5nonc45)C3)sc2c1 (stereo not given)	x	1.3	33.1*	4.3	-1.2	0.1	4.1	22.2
Cc1cc(NC(=O)c2ccc3c(c2)C(=O)N(C2CCCCC2)C3=O)no1	x	-1.1	17.4	-6.4	-1.2	0.0	x	x
COc1ccc(C[C@H]2CN3C(=NC[C@@H]3C(C)C)N2CCNC(=O)c2ccc(C)c(Br)c2)cc1	x	3.9	9.5	30.3	x	0.5	x	x
Cc1ccccc1NC(=O)Cc1nc(COC(=O)CSc2ccc(F)cc2)cs1	4.6	0.8	-0.1	x	-2.1	x	x	x
Cc1[nH]c2ccc(C(=O)NCCCN3CCCC3)cc2c1C	x	-2.8	5.6	-9.5	0.8	0.9	x	x
CC1=C(C(=O)N(C)C)CC(CC(=O)NCCCN(C)C)C(=O)N1CCC1=CCCCC1 (stereo not given)	3.3	-0.7	10.0	x	-6.2	x	x	x
